{"source": "ChEMBL document CHEMBL5712918", "about": "“Targeting methyltransferase PRMT5 retards the carcinogenesis and metastasis of HNSCC via epigenetically inhibiting Twist1 transcription” (Neoplasia, 2020)", "key": {"[1]": {"target": "Protein arginine N-methyltransferase 5 (Homo sapiens) (UniProt O14744)", "sequence (O14744 whole entry)": "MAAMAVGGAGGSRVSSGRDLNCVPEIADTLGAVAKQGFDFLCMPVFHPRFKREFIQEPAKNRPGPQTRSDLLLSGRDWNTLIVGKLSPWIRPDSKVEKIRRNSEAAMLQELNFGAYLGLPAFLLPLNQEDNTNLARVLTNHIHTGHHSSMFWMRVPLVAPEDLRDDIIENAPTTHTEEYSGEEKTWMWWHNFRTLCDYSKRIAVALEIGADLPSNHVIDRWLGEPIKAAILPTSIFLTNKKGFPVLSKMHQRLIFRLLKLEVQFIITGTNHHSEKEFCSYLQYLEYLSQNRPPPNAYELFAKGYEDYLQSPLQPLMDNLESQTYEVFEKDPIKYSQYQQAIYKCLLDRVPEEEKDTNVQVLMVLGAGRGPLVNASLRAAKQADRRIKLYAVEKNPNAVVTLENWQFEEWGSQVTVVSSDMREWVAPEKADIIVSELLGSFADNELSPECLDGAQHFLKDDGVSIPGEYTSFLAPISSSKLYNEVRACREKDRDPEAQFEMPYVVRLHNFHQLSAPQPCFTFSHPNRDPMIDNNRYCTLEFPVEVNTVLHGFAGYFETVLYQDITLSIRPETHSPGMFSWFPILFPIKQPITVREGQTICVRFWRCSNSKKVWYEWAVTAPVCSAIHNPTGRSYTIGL", "experiment": "Inhibition of PRMT5 in human HSC-6 cells assessed as increase in E-cadherin protein expression level at 10 uM incubated for 4 days by western blot analysis", "assay_type": "cell-based", "conditions": "time 4.0 day", "in_short": "(§1)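 HSC6 or SCC25 cells treated with 10 μM for 4 days. E-cadherin, N-cadherin and Twist1 proteins detected by immunoblot.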"}, "[2]": {"system": "Squamous carcinoma cell line", "experiment": "Antitumor activity against human squamous carcinoma cells in BALB/c nude PDX xenograft mouse assessed as tumor volume at 30 mg/kg", "assay_type": "functional, organism-based", "in_short": "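PDX: tongue squamous carcinoma tissue minced into 1∼2 mm3 pieces and passaged in BALB/c nude mice. P2 tissue implanted subcutaneously into 4-week-old mice, randomised at 50 mm3 tumour size to control or 30 mg/kg (n = 6 each). Volume change followed, and Ki-67 IHC quantified. Mean ± SD, Student's t test.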"}, "HSC-6 [3]": {"system": "HSC-6", "experiment": "Antitumor activity against human HSC-6 cells xenografted in BALB/c nude mouse model of orthotopic tumor assessed as reduction in lymphnode metastasis at 30 mg/kg by immunohistochemistry analysis", "assay_type": "functional, organism-based", "in_short": "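Orthotopic model: 5 × 10^5 HSC6 cells injected submucosally into the tongue of 4-week-old BALB/c nude mice, vehicle or 30 mg/kg (n = 12 each). Cervical lymph node metastasis detected by IHC with pan-cytokeratin antibody 1:400. Metastasis rates compared by Fisher's exact test.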"}, "[4]": {"target": "Protein arginine N-methyltransferase 5 (Homo sapiens) (UniProt O14744)", "experiment": "Inhibition of PRMT5 in human SCC-25 cells assessed as reduction in H3R8me2 protein expression at 10 uM incubated for 4 days by western blot analysis", "assay_type": "cell-based", "conditions": "time 4.0 day"}, "HSC-6 [5]": {"system": "HSC-6", "experiment": "Antitumor activity against human HSC-6 cells xenografted in BALB/c nude mouse assessed as as reduction in lymphnode metastasis at 30 mg/kg by H and E analysis", "assay_type": "functional, organism-based"}, "[6]": {"target": "Protein arginine N-methyltransferase 5 (Homo sapiens) (UniProt O14744)", "experiment": "Inhibition of PRMT5 in human SCC-25 cells over expressing Twist1 assessed as increase in N-cadherin protein level at 10 uM incubated for 4 days by immunoblot analysis", "assay_type": "cell-based", "conditions": "time 4.0 day", "in_short": "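SCC25 cells stably overexpressing Flag-tagged Twist1 were treated with or without 10 μM inhibitor for 4 days, then immunoblotted for Twist1, N-cadherin and E-cadherin.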"}, "[7]": {"target": "Protein arginine N-methyltransferase 5 (Homo sapiens) (UniProt O14744)", "experiment": "Inhibition of PRMT5 in human SCC-25 cells assessed as reduction in H3R2me2 protein expression at 10 uM incubated for 4 days by western blot analysis", "assay_type": "cell-based", "conditions": "time 4.0 day"}, "HSC-6 [8]": {"system": "HSC-6", "experiment": "Antiproliferative activity against human HSC-6 cells assessed as reduction in cell vaibility at 1 to 10 uM by CCK-8 assay", "assay_type": "functional, cell-based", "conditions": "dose 1-10 µM", "in_short": "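Proliferation of HSC6 and SCC25 cells read by CCK-8 conversion. Mean ± SD of three independent experiments, Student's t test.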"}, "HSC-6 [9]": {"system": "HSC-6", "experiment": "Antitumor activity against human HSC-6 cells xenografted in BALB/c nude mouse model of orthotopic tumor assessed as as reduction in distant metastasis in kidney at 30 mg/kg by H and E analysis", "assay_type": "functional, organism-based"}, "HSC-6 [10]": {"system": "HSC-6", "experiment": "Antimigratory activity against human HSC-6 cells assessed as reduction in cell migration at 10 uM for 4 days by transwell assay", "assay_type": "functional, cell-based", "conditions": "time 4.0 day", "in_short": "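Transwell migration and invasion with 8-μm pore inserts. HSC6 or SCC25 cells, including lines stably overexpressing Flag-Twist1, treated at 10 μM for 4 days. Mean ± SD of three independent experiments, one-way ANOVA.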"}, "[11]": {"target": "Protein arginine N-methyltransferase 5 (Homo sapiens) (UniProt O14744)", "experiment": "Inhibition of PRMT5 in human HSC-6 cells assessed as reduction in Twist1 mRNA expression at 10 uM incubated for 4 days by RT-qPCR analysis", "assay_type": "cell-based", "conditions": "time 4.0 day", "in_short": "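HSC6 or SCC25 cells exposed to 10 μM for 4 days. Twist1 mRNA measured by quantitative RT-PCR. Mean ± SD of three independent experiments, Student's t test.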"}, "[12]": {"target": "Protein arginine N-methyltransferase 5 (Homo sapiens) (UniProt O14744)", "experiment": "Inhibition of PRMT5 in human HSC-6 cells assessed as reduction in H3R2me2 enrichment in Twist1 promoter region at 10 uM incubated for 4 days by Chip-qPCR analysis", "assay_type": "cell-based", "conditions": "time 4.0 day", "in_short": "(§2)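 ChIP-qPCR at the Twist1 promoter after 4 days at 10 μM in HSC6 or SCC25 cells. Antibody ratios: H3R2me2s 1:100, H4R3me2s 1:100, WDR5 1:50, Set1 1:50; ChIP assay kit protocol. Mean ± SD of three independent experiments, Student's t test.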"}, "Rattus norvegicus [13]": {"system": "Rattus norvegicus", "experiment": "Antitumor activity against 4-Nitroquinoline-1-Oxide induced cancer Sprague-Dawley rat carcinogenic model assessed as cancer area of tongue tissue at 30 mg/kg, iv administered on week 12 and measured on week 22 (reference value: 80%)", "assay_type": "functional", "conditions": "time 10 weeks"}, "[14]": {"target": "Protein arginine N-methyltransferase 5 (Homo sapiens) (UniProt O14744)", "experiment": "Inhibition of PRMT5 in human HSC-6 cells assessed as increase in E-cadherin protein expression level at 10 uM incubated for 4 days by western blot analysis", "conditions": "time 4.0 day"}, "Rattus norvegicus [15]": {"system": "Rattus norvegicus", "experiment": "Antitumor activity against 4-Nitroquinoline-1-Oxide induced cancer Sprague-Dawley rat carcinogenic model assessed as reduction in number of Twist1 positive cells at 30 mg/kg, iv administered on week 12 and measured on week 22 by IHC assay", "assay_type": "functional, organism-based", "conditions": "time 10.0 weeks", "in_short": "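4NQO-induced SD rat tongue lesions (0.002% 4NQO in drinking water for 12 weeks; tail-vein 30 mg/kg from week 12; killed at week 22). IHC with Twist1 antibody 1:250. Percentage of positive cells from 5 random fields per sample. Groups n = 11/6, mean ± SD, Student's t test.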"}, "[16]": {"target": "Protein arginine N-methyltransferase 5 (Homo sapiens) (UniProt O14744)", "experiment": "Inhibition of PRMT5 in human HSC-6 cells assessed as reduction in WDR5 occupancy in Twist1 promoter region at 10 uM incubated for 4 days by Chip-qPCR analysis", "assay_type": "cell-based", "conditions": "time 4.0 day", "in_short": "as §2"}, "[17]": {"target": "Protein arginine N-methyltransferase 5 (Homo sapiens) (UniProt O14744)", "experiment": "Inhibition of PRMT5 in human SCC-25 cells assessed as reduction in set1 occupancy in Twist1 promoter region at 10 uM incubated for 4 days by Chip-qPCR analysis", "assay_type": "cell-based", "conditions": "time 4.0 day", "in_short": "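SCC25 cells exposed to inhibitor at 10 μM for 4 days. ChIP used a commercial kit with anti-WDR5 or anti-Set1 (1:50), and binding at the Twist1 promoter was quantified by qPCR. Mean ± SD of three independent experiments, Student's t test.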"}, "[18]": {"target": "Protein arginine N-methyltransferase 5 (Homo sapiens) (UniProt O14744)", "experiment": "Inhibition of PRMT5 in human SCC-25 cells assessed as reduction in H3R2me2 enrichment in Twist1 promoter region at 10 uM incubated for 4 days by Chip-qPCR analysis", "assay_type": "cell-based", "conditions": "time 4.0 day", "in_short": "as §2"}, "[19]": {"target": "Protein arginine N-methyltransferase 5 (Homo sapiens) (UniProt O14744)", "experiment": "Inhibition of PRMT5 in human HSC-6 cells assessed as reduction in H3R2me2 protein expression at 10 uM incubated for 4 days by western blot analysis", "assay_type": "cell-based", "conditions": "time 4.0 day"}, "[20]": {"target": "Protein arginine N-methyltransferase 5 (Homo sapiens) (UniProt O14744)", "experiment": "Inhibition of PRMT5 in human HSC-6 cells assessed as reduction in set1 occupancy in Twist1 promoter region at 10 uM incubated for 4 days by Chip-qPCR analysis", "assay_type": "cell-based", "conditions": "time 4.0 day", "in_short": "as §2"}, "[21]": {"target": "Protein arginine N-methyltransferase 5 (Homo sapiens) (UniProt O14744)", "experiment": "Inhibition of PRMT5 in human HSC-6 cells assessed as reduction in Twist1 protein expression at 10 uM incubated for 4 days by western blot analysis", "assay_type": "cell-based", "conditions": "time 4.0 day", "in_short": "as §1"}, "[22]": {"target": "Protein arginine N-methyltransferase 5 (Homo sapiens) (UniProt O14744)", "experiment": "Inhibition of PRMT5 in human HSC-6 cells over expressing Twist1 assessed as increase in N-cadherin protein level at 10 uM incubated for 4 days by immunoblot analysis", "assay_type": "cell-based", "conditions": "time 4.0 day", "in_short": "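HSC6 cells stably overexpressing Flag-Twist1, with or without 10 μM for 4 days. Twist1, N-cadherin and E-cadherin proteins detected by immunoblot.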"}, "[23]": {"target": "Protein arginine N-methyltransferase 5 (Homo sapiens) (UniProt O14744)", "experiment": "Inhibition of PRMT5 in human HSC-6 cells assessed as reduction in H4R3me2 protein expression at 10 uM incubated for 4 days by western blot analysis", "assay_type": "cell-based", "conditions": "time 4.0 day"}}, "note": "Active and inactive are the calls of the source. The rule behind the calls is not given here.", "data": [{"smiles": "O=C(NC[C@H](O)CN1CCc2ccccc2C1)c1cc(NC2COC2)ncn1", "values": [{"measurement": "inhibition", "setting": "[1]", "value": "Active"}, {"measurement": "Activity", "setting": "[2]", "value": "Active"}, {"measurement": "Activity", "setting": "HSC-6 [3]", "value": "Active"}, {"measurement": "inhibition", "setting": "[4]", "value": "Active"}, {"measurement": "Activity", "setting": "HSC-6 [5]", "value": "Active"}, {"measurement": "inhibition", "setting": "[6]", "value": "inactive"}, {"measurement": "inhibition", "setting": "[7]", "value": "Active"}, {"measurement": "Activity", "setting": "HSC-6 [8]", "value": "Active"}, {"measurement": "Activity", "setting": "HSC-6 [9]", "value": "Active"}, {"measurement": "Activity", "setting": "HSC-6 [10]", "value": "Active"}, {"measurement": "inhibition", "setting": "[11]", "value": "Active"}, {"measurement": "inhibition", "setting": "[12]", "value": "Active"}, {"measurement": "Activity", "setting": "Rattus norvegicus [13]", "value": 46.2, "unit": "%"}, {"measurement": "inhibition", "setting": "[14]", "value": "Active"}, {"measurement": "Activity", "setting": "Rattus norvegicus [15]", "value": "Active"}, {"measurement": "inhibition", "setting": "[16]", "value": "Active"}, {"measurement": "inhibition", "setting": "[17]", "value": "Active"}, {"measurement": "inhibition", "setting": "[18]", "value": "Active"}, {"measurement": "inhibition", "setting": "[19]", "value": "Active"}, {"measurement": "inhibition", "setting": "[20]", "value": "Active"}, {"measurement": "inhibition", "setting": "[21]", "value": "Active"}, {"measurement": "inhibition", "setting": "[22]", "value": "inactive"}, {"measurement": "inhibition", "setting": "[23]", "value": "Active"}]}]}
